# Reference: ChEMBL document CHEMBL1629612, “Characterization and sequence analysis of extended-spectrum-{beta}-lactamase-encoding genes from Escherichia coli, Klebsiella pneumoniae, and Proteus mirabilis isolates collected during tigecycline phase 3 clinical trials” (2009)
# Key:
# Format in all cases: functional
# Klebsiella pneumoniae [1] = assay: Antimicrobial activity against Klebsiella pneumoniae expressing beta-lactamase CTX by Etest based on multiple determinants
# In short: (§1)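 Clinical isolates from tigecycline phase 3 trials were received as frozen primary cultures. Repeat isolates from one patient were riboprinted, and only the first of identical strains was kept. β-lactamase genes were assigned by PCR against control strains, plus isoelectric focusing. ESBL confirmation used Etest ESBL strips carrying ceftazidime or cefotaxime with clavulanic acid, read per the manufacturer's instructions.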
# Escherichia coli [2] = assay: Antimicrobial activity against Escherichia coli expressing beta-lactamase CTX by Etest based on single determinant
# In short: (§2)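 Clinical isolates from tigecycline phase 3 trials were received as frozen primary cultures. Serial isolates from one patient were riboprinted, and only the first of identical strains was kept. β-Lactamase genes were assigned by PCR. ESBL confirmation used Etest ESBL strips carrying ceftazidime or cefotaxime, alone and combined with clavulanic acid, following the strip maker's instructions.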
# Proteus mirabilis [3] = assay: Antimicrobial activity against Proteus mirabilis extended-spectrum beta-lactamase producing isolate by Etest; in short: as §1
# Escherichia coli [4] = assay: Antimicrobial activity against Escherichia coli expressing beta-lactamase AmpC by Etest; in short: as §2
# Proteus mirabilis [5] = assay: Antimicrobial activity against Proteus mirabilis expressing extended-spectrum beta-lactamase by Etest based on multiple determinants; in short: as §1
# Klebsiella pneumoniae [6] = assay: Antimicrobial activity against Klebsiella pneumoniae expressing extended-spectrum beta-lactamase and beta-lactamase AmpC by Etest; in short: as §2
# Klebsiella pneumoniae [7] = assay: Antimicrobial activity against Klebsiella pneumoniae expressing beta-lactamase SHV by Etest based on multiple determinants; in short: as §1
# Klebsiella pneumoniae [8] = assay: Antimicrobial activity against Klebsiella pneumoniae expressing beta-lactamase DHA by Etest; in short: as §2
# Escherichia coli [9] = assay: Antimicrobial activity against Escherichia coli expressing beta-lactamase CTX by Etest based on multiple determinants; in short: as §2
# Proteus mirabilis [10] = assay: Antimicrobial activity against Proteus mirabilis expressing extended-spectrum beta-lactamase by Etest based on single determinant; in short: as §1
# Klebsiella pneumoniae [11] = assay: Antimicrobial activity against Klebsiella pneumoniae extended-spectrum beta-lactamase producing isolate by Etest; in short: as §1
# Proteus mirabilis [12] = assay: Antimicrobial activity against Proteus mirabilis expressing beta-lactamase AmpC by Etest; in short: as §1
# Klebsiella pneumoniae [13] = assay: Antimicrobial activity against Klebsiella pneumoniae expressing beta-lactamase SHV by Etest based on single determinant; in short: as §1
# Escherichia coli [14] = assay: Antimicrobial activity against Escherichia coli expressing beta-lactamase AmpC and extended-spectrum beta-lactamase by Etest; in short: as §2
# Klebsiella pneumoniae [15] = assay: Antimicrobial activity against Klebsiella pneumoniae expressing beta-lactamase CTX by Etest based on single determinant; in short: as §1
# Escherichia coli [16] = assay: Antimicrobial activity against Escherichia coli expressing beta-lactamase SHV by Etest; in short: as §2
# Escherichia coli [17] = assay: Antimicrobial activity against Escherichia coli extended-spectrum beta-lactamase producing isolate by Etest; in short: as §2
# Escherichia coli [18] = assay: Antimicrobial activity against Escherichia coli expressing beta-lactamase CTX and SHV by Etest; in short: as §2
# Klebsiella pneumoniae [19] = assay: Antimicrobial activity against Klebsiella pneumoniae expressing beta-lactamase SHV and CTX by Etest; in short: as §1
SMILES,MIC50 (Klebsiella pneumoniae [1]) [µg/mL],MIC90 (Klebsiella pneumoniae [1]) [µg/mL],MIC50 (Escherichia coli [2]) [µg/mL],MIC90 (Escherichia coli [2]) [µg/mL],MIC50 (Proteus mirabilis [3]) [µg/mL],MIC90 (Proteus mirabilis [3]) [µg/mL],MIC (Escherichia coli [4]) [µg/mL],MIC (Proteus mirabilis [5]) [µg/mL],MIC (Klebsiella pneumoniae [6]) [µg/mL],MIC (Klebsiella pneumoniae [7]) [µg/mL],MIC (Klebsiella pneumoniae [8]) [µg/mL],MIC50 (Escherichia coli [9]) [µg/mL],MIC90 (Escherichia coli [9]) [µg/mL],MIC (Proteus mirabilis [10]) [µg/mL],MIC50 (Klebsiella pneumoniae [11]) [µg/mL],MIC90 (Klebsiella pneumoniae [11]) [µg/mL],MIC (Proteus mirabilis [12]) [µg/mL],MIC50 (Klebsiella pneumoniae [13]) [µg/mL],MIC90 (Klebsiella pneumoniae [13]) [µg/mL],MIC50 (Escherichia coli [14]) [µg/mL],also measured
CN(C)c1ccc(O)c2c1C[C@H]1C[C@H]3[C@H](N(C)C)C(O)=C(C(N)=O)C(=O)[C@@]3(O)C(O)=C1C2=O [MINOCYCLINE],4,16,4,32,64,> 64,1,16,4,2,4,4,32,16,4,64,16,4,64,4,MIC90 (Escherichia coli [14]): > 64 µg/mL; MIC50 (Klebsiella pneumoniae [15]): 4 µg/mL; MIC90 (Klebsiella pneumoniae [15]): 32 µg/mL; MIC (Escherichia coli [16]): 2 µg/mL; MIC50 (Escherichia coli [17]): 4 µg/mL; MIC90 (Escherichia coli [17]): 32 µg/mL; MIC50 (Escherichia coli [18]): 4 µg/mL; MIC90 (Escherichia coli [18]): 16 µg/mL; MIC50 (Klebsiella pneumoniae [19]): 8 µg/mL; MIC90 (Klebsiella pneumoniae [19]): 64 µg/mL
CO/N=C(\C(=O)N[C@@H]1C(=O)N2C(C(=O)O)=C(CSc3nc(=O)c(O)nn3C)CS[C@H]12)c1csc(N)n1 [CEFTRIAXONE],> 32,> 32,> 32,> 32,8,32,4,2,2,2,1,> 32,> 32,1,> 32,> 32,8,8,> 32,> 32,MIC90 (Escherichia coli [14]): > 32 µg/mL; MIC50 (Klebsiella pneumoniae [15]): > 32 µg/mL; MIC90 (Klebsiella pneumoniae [15]): > 32 µg/mL; MIC (Escherichia coli [16]): 4 µg/mL; MIC50 (Escherichia coli [17]): > 32 µg/mL; MIC90 (Escherichia coli [17]): > 32 µg/mL; MIC50 (Escherichia coli [18]): > 32 µg/mL; MIC90 (Escherichia coli [18]): > 32 µg/mL; MIC50 (Klebsiella pneumoniae [19]): > 32 µg/mL; MIC90 (Klebsiella pneumoniae [19]): > 32 µg/mL
CO/N=C(\C(=O)N[C@@H]1C(=O)N2C(C(=O)O)=C(COC(C)=O)CS[C@H]12)c1csc(N)n1 [CEFOTAXIME],> 32,> 32,> 32,> 32,32,> 32,4,8,1,2,2,> 32,> 32,0.25,> 32,> 32,16,16,> 32,> 32,MIC90 (Escherichia coli [14]): > 32 µg/mL; MIC50 (Klebsiella pneumoniae [15]): > 32 µg/mL; MIC90 (Klebsiella pneumoniae [15]): > 32 µg/mL; MIC (Escherichia coli [16]): 4 µg/mL; MIC50 (Escherichia coli [17]): > 32 µg/mL; MIC90 (Escherichia coli [17]): > 32 µg/mL; MIC50 (Escherichia coli [18]): > 32 µg/mL; MIC90 (Escherichia coli [18]): > 32 µg/mL; MIC50 (Klebsiella pneumoniae [19]): > 32 µg/mL; MIC90 (Klebsiella pneumoniae [19]): > 32 µg/mL
